Measurements of several laboratories.
Target: G protein-coupled receptor kinase 3 (GRK3, Homo sapiens, UniProt P35626)
Residues used in one study (P35626 1-688): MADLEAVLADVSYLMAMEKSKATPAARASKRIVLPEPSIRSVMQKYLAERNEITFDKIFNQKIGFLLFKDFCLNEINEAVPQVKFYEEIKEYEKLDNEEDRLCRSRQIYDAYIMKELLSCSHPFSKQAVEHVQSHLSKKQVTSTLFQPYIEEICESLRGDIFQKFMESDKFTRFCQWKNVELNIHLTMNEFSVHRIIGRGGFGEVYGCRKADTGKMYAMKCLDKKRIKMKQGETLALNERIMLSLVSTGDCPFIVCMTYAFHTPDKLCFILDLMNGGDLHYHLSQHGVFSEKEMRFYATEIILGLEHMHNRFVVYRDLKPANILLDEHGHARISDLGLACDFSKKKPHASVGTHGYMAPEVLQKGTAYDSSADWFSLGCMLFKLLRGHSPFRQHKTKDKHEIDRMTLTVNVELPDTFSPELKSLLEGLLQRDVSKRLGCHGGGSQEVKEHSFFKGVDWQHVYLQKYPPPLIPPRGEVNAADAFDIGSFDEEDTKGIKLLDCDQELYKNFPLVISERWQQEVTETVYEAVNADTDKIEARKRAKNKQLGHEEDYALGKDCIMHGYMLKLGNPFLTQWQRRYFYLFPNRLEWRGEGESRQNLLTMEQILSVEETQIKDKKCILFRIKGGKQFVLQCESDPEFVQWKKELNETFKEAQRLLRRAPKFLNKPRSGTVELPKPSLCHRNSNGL

Structure (SMILES) | assay | conditions | quantity | value
Cn1c2c(c3ccc(Cl)c(Cl)c31)C(C#N)C1(CCOCC1)NC2=O (stereo not drawn) | thermal stability, DSF | 10 µM | ΔTm | 0 °C
CNC(=O)c1ccc(Nc2ncc(C(F)(F)F)c(NCc3nccnc3N(C)S(C)(=O)=O)n2)cc1 | cell-free assay, competition with immobilised ligand | 0.1 µM | remaining binding | 80%
Cn1c2c(Cl)c(Cl)ccc2c2cc[nH]c(=O)c21 | thermal stability, DSF | 10 µM | ΔTm | -0.3 °C
Cc1ccc(C(=O)Nc2ccc(CN3CCN(C)CC3)c(C(F)(F)F)c2)cc1C#Cc1cnc2cccnn12 | enzyme activity, inhibitor | 23.5 nM | remaining activity | 76%
CCOc1cc(-c2nncn2C)ccc1Nc1ncc2cc(C)nc(NCC(C)(C)C)c2n1 | enzyme activity, inhibitor, FRET | 1 µM | inhibition | < 15%
COCCOc1nc(-c2ccc(Cl)nc2)nc2c1CN(C(=O)c1ncn3ccccc13)CC2 | cell-free assay, competition with immobilised ligand | 0.1 µM | remaining binding | 100%
CC(C)(O)[C@H]1CC[C@H](Nc2ccc3ncc(-c4cccc(C(F)(F)F)c4)n3n2)CC1 | enzyme activity, inhibitor | 1 µM | remaining activity | 107%
CS(=O)(=O)c1cc(C2(NC(=O)c3cncc4c3cnn4-c3ccc(F)cc3)CC2)ccn1 | cell-free assay, competition with immobilised ligand | 1 µM | remaining binding | 100%
Cn1c2c(Cl)c(Cl)ccc2c2cn[nH]c(=O)c21 | thermal stability, DSF | 10 µM | ΔTm | 0 °C
CN1CC(Oc2cnc(C#N)cc2-c2ccn3nc(NC(=O)C4CC4)cc3c2)C1 | enzyme activity, inhibitor | 1 µM | inhibition | 0%
Cn1c2c(c3ccc(Cl)c(Cl)c31)C(C#N)C(C)(C)NC2=O (stereo not drawn) | thermal stability, DSF | 10 µM | ΔTm | 0.6 °C
CS(=O)(=O)N1CCCC(NC(=O)[C@H](CCC2CCCCC2)NC(=O)c2ccc(CNC(=O)c3cnc4ccccn34)cc2)C1 (stereo partly drawn) | cell-free assay, competition with immobilised ligand | 0.1 µM | remaining binding | 100%
CC(C)(C)c1nc2c(s1)c1nc(N)ncc1c1ccc(NS(=O)(=O)c3c(F)cccc3F)c(F)c12 | enzyme activity, inhibitor, radiometric | 1 µM | remaining activity | 96%
O=C(Nc1cnn(-c2csc(C(=O)NC3COC3)c2)c1)Nc1ccccc1Cl | enzyme activity, inhibitor | 5 µM | remaining activity | 102%
CCC1(CC)NC(=O)c2c(c3ccc(Cl)c(Cl)c3n2C)C1C#N (stereo not drawn) | thermal stability, DSF | 10 µM | ΔTm | 0.1 °C
O=C1NC(=O)c2cc(Nc3ccc(F)cc3)c(Nc3ccc(F)cc3)cc21 | cell-free assay | 0.5 µM | remaining signal | 104%
Nc1ncnc2occ(-c3ccc(NC(=O)Nc4cc(C(F)(F)F)ccc4F)cc3)c12 | cell-free assay, inhibitor | 20 µM | remaining signal | 69%
CCCOc1ccc([C@@H]2[C@@H](C(=O)O)[C@H](c3ccc4c(c3)OCO4)CN2CC(=O)Nc2c(CC)cccc2CC)cc1 | cell-free assay, competition with immobilised ligand | 1 µM | remaining binding | 100%
N#CC1c2c([nH]c3c(Cl)c(Cl)ccc23)C(=O)NC12CCCCC2 (racemic) | thermal stability, DSF | 10 µM | ΔTm | 0.7 °C
Cc1c(NC(=O)c2cc(C(N)=O)nc3cc(F)ccc23)c(C(F)(F)F)nn1Cc1ccc(C#N)cc1 | cell-free assay, competition with immobilised ligand | 1 µM | remaining binding | 89%
COc1cc2ncnc(Nc3ccc(Oc4ccccc4)c(C)c3C)c2cc1OC | enzyme activity, inhibitor | 1 µM | inhibition | -2%
